From ChEMBL document CHEMBL4261600 (Eur J Med Chem, 2018) come the findings set out here.

SMILES strings stand for the structures. Activity calls are given as the source filed them.

One data set deals with MV4-11. Briefly: Antiproliferative activity against human MV4-11 cells after 72 hrs by Celltiter-Glo assay. Particulars: MV4-11, 72 h. The data set is classed as functional. The method, boiled down: (§1)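 Cells seeded at 3000/well in 96-well plates, exposed to serially diluted compound for 72 h at 37 °C, 5% CO2. Viability read by CellTiter-Glo luminescence and normalized to DMSO control. GI50 derived from curve fit, mean of three independent measurements. Culture media: DMEM/10% FBS for adherent lines; IMDM for MV4-11 and MEC-1/2; RPMI 1640 for suspension lines and CHL.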
A general note: In ATP-based viability assays light output follows the ATP content of the culture.

The test system of another data set is SK-N-BE(2)-M17. The experiment in a line: Antiproliferative activity against human BE(2)-M17 cells after 72 hrs by Celltiter-Glo assay. Type of data set: functional. Particulars: SK-N-BE(2)-M17, 72 h. The method, boiled down:
as §1

The subject of a further data set is COLO 205. The experiment in a line: Antiproliferative activity against human COLO205 cells after 72 hrs by Celltiter-Glo assay. Type of data set: functional. Particulars: COLO 205, 72 h. The method, boiled down: as §1
For a further data set, the system named is HL-60. Briefly: Antiproliferative activity against human HL60 cells after 72 hrs by Celltiter-Glo assay. Type of data set: functional. Particulars: HL-60, 72 h. The method, boiled down: as §1
The test system of another data set is MOLM-13. Briefly: Antiproliferative activity against human MOLM13 cells after 72 hrs by Celltiter-Glo assay. The data set is classed as functional. Particulars: MOLM-13, 72 h. The method, boiled down: as §1
For another data set, the species on record is Homo sapiens. The experiment in a line: Induction of apoptosis in human MEC1 cells assessed as decrease in BCL-2 level up to 3 uM after 2 hrs by immunoblotting analysis. The data set is classed as functional, cell-based. Background: In western blotting, separated proteins are transferred to a membrane and probed.
A short description of data set [1]: Half life in Sprague-Dawley rat at 3 mg/kg, iv by LC-MS/MS analysis. Type of data set: ADME, organism-based. Particulars: in vivo.
Data set [2] has as its target Activin receptor type-2A (Homo sapiens) (UniProt P27037). The experiment in a line: Binding affinity to wild-type human ACVR2A (V171 to T499 residues) expressed in bacterial expression system assessed as remaining unbound target protein level at 1000 nM by Kinomescan method relative to control. The method, boiled down:
(§2)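 Single-point competition binding screen across a panel of 468 kinases and mutants, with the inhibitor at 1 μM. Binding is read out as percent of a DMSO control, and targets below 1 percent control were classed as strong binders.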

Data set [3] concerns the target Mitogen-activated protein kinase kinase kinase 6 (Homo sapiens) (UniProt O95382). Briefly: Binding affinity to wild-type human partial length ASK2 (M278 to R972 residues) expressed in mammalian expression system assessed as remaining unbound target protein level at 1000 nM by Kinomescan method relative to control. The method, boiled down: (§3)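 KINOMEscan competition binding profile across a panel of 468 kinases and mutants, with the inhibitor tested at a single concentration of 1 μM. Binding is reported as percent of control, meaning signal relative to a DMSO control.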

Data set [4] deals with Calcium/calmodulin-dependent protein kinase type II subunit alpha (Homo sapiens) (UniProt Q9UQM7). The experiment in a line: Binding affinity to wild-type human partial length CAMK2A (M1 to K328 residues) expressed in bacterial expression system assessed as remaining unbound target protein level at 1000 nM by Kinomescan method relative to control. The method, boiled down: (§4)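 Profiled in a KINOMEscan binding panel with the inhibitor at a single concentration of 1 μM. Binding to each kinase was read out as percent of control, relative to a DMSO control. Strong binders were defined as those with a percent control value below 1.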
Chain of Calcium/calmodulin-dependent protein kinase type II subunit alpha (Homo sapiens) (Q9UQM7 whole entry, the tested form may be a part): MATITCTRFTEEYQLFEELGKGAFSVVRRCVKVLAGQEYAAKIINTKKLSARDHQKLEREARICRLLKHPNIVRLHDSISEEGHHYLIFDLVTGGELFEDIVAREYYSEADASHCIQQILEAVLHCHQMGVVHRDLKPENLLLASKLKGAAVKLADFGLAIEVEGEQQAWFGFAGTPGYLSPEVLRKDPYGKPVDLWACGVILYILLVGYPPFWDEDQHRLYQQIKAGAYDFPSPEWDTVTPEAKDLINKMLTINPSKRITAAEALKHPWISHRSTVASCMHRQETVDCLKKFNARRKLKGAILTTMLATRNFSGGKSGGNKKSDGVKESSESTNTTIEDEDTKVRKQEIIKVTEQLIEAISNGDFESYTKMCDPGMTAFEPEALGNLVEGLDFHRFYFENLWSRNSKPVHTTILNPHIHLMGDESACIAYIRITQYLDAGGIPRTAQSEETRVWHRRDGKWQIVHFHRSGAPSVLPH

The target of data set [5] is Calcium/calmodulin-dependent protein kinase type II subunit beta (Homo sapiens) (UniProt Q13554). The experiment in a line: Binding affinity to wild-type human partial length CAMK2B (M1 to Q380 residues) expressed in bacterial expression system assessed as remaining unbound target protein level at 1000 nM by Kinomescan method relative to control. The method, boiled down:
as §4

Data set [6] addresses Cyclin-dependent kinase 3 (Homo sapiens) (UniProt Q00526). Briefly: Binding affinity to wild-type human full length CDK3 (M1 to H305 residues) expressed in bacterial expression system assessed as remaining unbound target protein level at 1000 nM by Kinomescan method relative to control. The method, boiled down: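 KINOMEscan competitive binding profile at 1 μM inhibitor. Remaining target binding reported as percent of DMSO control.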

Data set [7] has as its target Casein kinase I isoform gamma-3 (Homo sapiens) (UniProt Q9Y6M4). Briefly: Binding affinity to wild-type human full length CSNK1G3 (M1 to K447 residues) expressed in bacterial expression system assessed as remaining unbound target protein level at 1000 nM by Kinomescan method relative to control. The method, boiled down:
as §2

Data set [8] addresses Death-associated protein kinase 1 (Homo sapiens) (UniProt P53355). The experiment in a line: Binding affinity to wild-type human partial length DAPK1 (M1 to F296 residues) expressed in bacterial expression system assessed as remaining unbound target protein level at 1000 nM by Kinomescan method relative to control. The method, boiled down:
as §3

In data set [9] the target is Tyrosine-protein kinase JAK2 (Homo sapiens) (UniProt O60674). Briefly: Binding affinity to wild-type human partial length JAK2 JH1 catalytic domain (A829 to G1132 residues) expressed in mammalian expression system assessed as remaining unbound target protein level at 1000 nM by Kinomescan method relative to control.
Chain of Tyrosine-protein kinase JAK2 (Homo sapiens) (O60674 whole entry, the tested form may be a part): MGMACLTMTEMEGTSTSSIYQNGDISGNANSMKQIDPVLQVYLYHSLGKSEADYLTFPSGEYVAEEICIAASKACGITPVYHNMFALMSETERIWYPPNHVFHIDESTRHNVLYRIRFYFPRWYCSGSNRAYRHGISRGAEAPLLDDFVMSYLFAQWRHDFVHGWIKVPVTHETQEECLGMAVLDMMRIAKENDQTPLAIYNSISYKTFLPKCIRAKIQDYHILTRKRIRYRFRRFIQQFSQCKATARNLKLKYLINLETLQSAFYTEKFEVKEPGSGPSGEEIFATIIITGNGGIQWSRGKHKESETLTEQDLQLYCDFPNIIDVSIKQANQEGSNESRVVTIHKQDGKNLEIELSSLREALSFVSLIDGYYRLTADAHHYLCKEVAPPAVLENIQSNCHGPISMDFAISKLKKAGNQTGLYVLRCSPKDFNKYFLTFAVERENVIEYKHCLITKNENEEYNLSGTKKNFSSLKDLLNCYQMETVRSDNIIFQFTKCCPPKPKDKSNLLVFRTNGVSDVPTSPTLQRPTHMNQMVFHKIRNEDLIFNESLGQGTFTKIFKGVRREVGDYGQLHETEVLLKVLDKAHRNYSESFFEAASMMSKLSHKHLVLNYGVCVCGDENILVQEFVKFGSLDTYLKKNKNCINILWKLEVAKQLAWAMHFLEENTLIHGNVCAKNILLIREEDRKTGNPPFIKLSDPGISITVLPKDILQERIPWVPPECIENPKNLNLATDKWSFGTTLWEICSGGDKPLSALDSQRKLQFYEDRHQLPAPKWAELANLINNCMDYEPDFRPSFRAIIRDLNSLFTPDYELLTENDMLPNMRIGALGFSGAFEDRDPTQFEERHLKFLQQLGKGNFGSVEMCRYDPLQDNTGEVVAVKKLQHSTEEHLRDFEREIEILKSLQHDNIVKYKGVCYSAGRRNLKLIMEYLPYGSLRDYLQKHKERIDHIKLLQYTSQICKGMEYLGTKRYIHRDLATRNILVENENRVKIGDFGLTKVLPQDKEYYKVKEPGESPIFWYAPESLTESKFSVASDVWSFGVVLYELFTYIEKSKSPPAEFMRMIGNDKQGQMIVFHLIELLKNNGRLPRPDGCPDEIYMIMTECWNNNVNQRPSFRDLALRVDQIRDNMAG
Data set [10] concerns the target Mitogen-activated protein kinase 9 (Homo sapiens) (UniProt P45984). Briefly: Binding affinity to wild-type human full length JNK2 (M1 to Q382 residues) expressed in mammalian expression system assessed as remaining unbound target protein level at 1000 nM by Kinomescan method relative to control. The method, boiled down: as §3
In data set [11] the test system is Leucine-rich repeat serine/threonine-protein kinase 2 (Homo sapiens), Q5S007 [G2019S]. Briefly: Binding affinity to human partial length LRRK2 G2019S mutant (H970 to E2527 residues) expressed in mammalian expression system assessed as remaining unbound target protein level at 1000 nM by Kinomescan method relative to control. The method, boiled down: (§5)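 KINOMEscan competition-binding profiling across the panel of 468 kinases and mutants, with inhibitor tested at 1 μM. Binding is expressed as percent of control, with DMSO as the reference control.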

For data set [12], the target named is Macrophage-stimulating protein receptor (Homo sapiens) (UniProt Q04912). Briefly: Binding affinity to wild-type human partial length MST1R (I1057 to L1363 residues) expressed in bacterial expression system assessed as remaining unbound target protein level at 1000 nM by Kinomescan method relative to control.
Data set [13] has as its target Phosphatidylinositol 4-phosphate 3-kinase C2 domain-containing subunit beta (Homo sapiens) (UniProt O00750). The experiment in a line: Binding affinity to wild-type human partial length PIK3C2B (M1 to L1634 residues) expressed in mammalian expression system assessed as remaining unbound target protein level at 1000 nM by Kinomescan method relative to control.
Data set [14] deals with Proto-oncogene tyrosine-protein kinase receptor Ret (Homo sapiens), P07949 [V804M]. The experiment in a line: Binding affinity to human partial length RET V804M mutant (E713 to D1014 residues) expressed in bacterial expression system assessed as remaining unbound target protein level at 1000 nM by Kinomescan method relative to control. The method, boiled down:
as §5

Data set [15] has as its target Ribosomal protein S6 kinase alpha-6 (Homo sapiens) (UniProt Q9UK32). The experiment in a line: Binding affinity to wild-type human partial length N-terminal RSK4 kinase domain 1 (M1 to E397 residues) expressed in mammalian expression system assessed as remaining unbound target protein level at 1000 nM by Kinomescan method relative to control. The method, boiled down: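 KINOMEscan binding panel of 468 kinases/mutants. Inhibitor was tested at a single concentration of 1 μM. Binding is reported as percent of control, defined relative to a DMSO control.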

For data set [16] the target is unchanged. The experiment in a line: Binding affinity to wild-type human partial length C-terminal RSK4 kinase domain 2 (I401 to Y711 residues) expressed in bacterial expression system assessed as remaining unbound target protein level at 1000 nM by Kinomescan method relative to control. The method, boiled down: as §3

Chain of Ribosomal protein S6 kinase alpha-6 (Homo sapiens) (Q9UK32 whole entry, the tested form may be a part): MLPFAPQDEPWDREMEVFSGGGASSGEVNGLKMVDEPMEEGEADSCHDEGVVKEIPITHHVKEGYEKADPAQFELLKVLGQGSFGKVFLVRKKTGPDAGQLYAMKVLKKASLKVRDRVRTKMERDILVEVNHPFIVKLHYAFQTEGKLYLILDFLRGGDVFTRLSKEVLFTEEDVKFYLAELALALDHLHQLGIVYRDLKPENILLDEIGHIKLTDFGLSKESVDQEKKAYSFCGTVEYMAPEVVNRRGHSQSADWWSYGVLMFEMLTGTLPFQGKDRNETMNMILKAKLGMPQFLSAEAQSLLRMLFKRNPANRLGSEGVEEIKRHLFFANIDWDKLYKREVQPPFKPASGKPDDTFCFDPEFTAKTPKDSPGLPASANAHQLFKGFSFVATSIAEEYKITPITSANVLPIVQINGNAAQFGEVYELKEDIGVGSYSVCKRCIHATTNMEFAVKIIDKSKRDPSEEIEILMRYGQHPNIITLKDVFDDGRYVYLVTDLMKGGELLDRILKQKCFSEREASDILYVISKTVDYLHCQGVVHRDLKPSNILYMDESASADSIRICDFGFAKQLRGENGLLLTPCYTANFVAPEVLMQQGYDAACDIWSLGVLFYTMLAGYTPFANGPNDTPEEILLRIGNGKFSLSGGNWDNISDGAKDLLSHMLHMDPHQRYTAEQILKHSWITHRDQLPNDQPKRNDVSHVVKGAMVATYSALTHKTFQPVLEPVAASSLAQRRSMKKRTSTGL
Chain of Mitogen-activated protein kinase 9 (Homo sapiens) (P45984 whole entry, looked up, the tested form may be a part): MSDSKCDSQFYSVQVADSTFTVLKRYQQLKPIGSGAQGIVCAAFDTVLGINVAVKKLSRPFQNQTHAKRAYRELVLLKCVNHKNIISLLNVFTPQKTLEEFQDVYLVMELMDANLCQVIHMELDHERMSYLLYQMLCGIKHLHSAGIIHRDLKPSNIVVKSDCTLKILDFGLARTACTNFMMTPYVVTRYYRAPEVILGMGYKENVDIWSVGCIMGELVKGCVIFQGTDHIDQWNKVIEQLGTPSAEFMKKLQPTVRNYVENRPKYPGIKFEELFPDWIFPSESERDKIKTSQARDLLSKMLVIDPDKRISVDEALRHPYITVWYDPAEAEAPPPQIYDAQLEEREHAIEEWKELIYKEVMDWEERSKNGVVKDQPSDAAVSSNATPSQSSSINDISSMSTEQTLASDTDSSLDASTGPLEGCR
Chain of Mitogen-activated protein kinase kinase kinase 6 (Homo sapiens) (O95382 whole entry, the tested form may be a part): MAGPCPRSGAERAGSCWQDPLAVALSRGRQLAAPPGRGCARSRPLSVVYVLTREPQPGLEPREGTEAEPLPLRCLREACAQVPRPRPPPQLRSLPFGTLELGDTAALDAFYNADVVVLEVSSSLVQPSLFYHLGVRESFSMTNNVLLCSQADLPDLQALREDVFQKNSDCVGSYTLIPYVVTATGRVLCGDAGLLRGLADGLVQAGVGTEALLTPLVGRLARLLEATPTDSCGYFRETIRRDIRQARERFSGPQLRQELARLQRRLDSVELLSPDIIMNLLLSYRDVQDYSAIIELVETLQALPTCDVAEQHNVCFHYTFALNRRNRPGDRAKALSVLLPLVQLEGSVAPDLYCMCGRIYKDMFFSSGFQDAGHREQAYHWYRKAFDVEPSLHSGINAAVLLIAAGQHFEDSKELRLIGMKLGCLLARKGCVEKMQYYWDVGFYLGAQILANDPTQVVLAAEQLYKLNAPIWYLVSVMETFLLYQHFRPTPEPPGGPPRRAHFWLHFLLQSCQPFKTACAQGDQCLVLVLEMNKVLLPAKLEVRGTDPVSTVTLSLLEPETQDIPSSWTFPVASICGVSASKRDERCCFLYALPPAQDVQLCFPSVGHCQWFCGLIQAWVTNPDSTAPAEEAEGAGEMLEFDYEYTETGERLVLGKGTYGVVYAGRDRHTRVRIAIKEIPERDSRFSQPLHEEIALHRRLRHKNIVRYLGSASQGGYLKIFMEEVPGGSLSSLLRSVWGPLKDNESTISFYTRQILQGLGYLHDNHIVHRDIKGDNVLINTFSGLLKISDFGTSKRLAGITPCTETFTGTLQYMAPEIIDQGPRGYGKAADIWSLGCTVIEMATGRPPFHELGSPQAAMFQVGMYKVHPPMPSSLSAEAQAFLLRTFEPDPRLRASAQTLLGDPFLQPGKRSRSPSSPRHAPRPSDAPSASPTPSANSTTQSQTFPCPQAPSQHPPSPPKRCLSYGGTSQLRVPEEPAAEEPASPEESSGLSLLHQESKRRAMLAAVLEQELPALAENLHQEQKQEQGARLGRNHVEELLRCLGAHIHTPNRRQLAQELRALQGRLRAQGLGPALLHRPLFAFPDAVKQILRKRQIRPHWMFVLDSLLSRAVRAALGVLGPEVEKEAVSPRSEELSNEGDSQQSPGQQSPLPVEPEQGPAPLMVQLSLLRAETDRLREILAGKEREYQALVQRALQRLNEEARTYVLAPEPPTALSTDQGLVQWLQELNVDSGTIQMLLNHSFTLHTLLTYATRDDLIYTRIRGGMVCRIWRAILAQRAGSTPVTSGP
Chain of Calcium/calmodulin-dependent protein kinase type II subunit beta (Homo sapiens) (Q13554 whole entry, the tested form may be a part): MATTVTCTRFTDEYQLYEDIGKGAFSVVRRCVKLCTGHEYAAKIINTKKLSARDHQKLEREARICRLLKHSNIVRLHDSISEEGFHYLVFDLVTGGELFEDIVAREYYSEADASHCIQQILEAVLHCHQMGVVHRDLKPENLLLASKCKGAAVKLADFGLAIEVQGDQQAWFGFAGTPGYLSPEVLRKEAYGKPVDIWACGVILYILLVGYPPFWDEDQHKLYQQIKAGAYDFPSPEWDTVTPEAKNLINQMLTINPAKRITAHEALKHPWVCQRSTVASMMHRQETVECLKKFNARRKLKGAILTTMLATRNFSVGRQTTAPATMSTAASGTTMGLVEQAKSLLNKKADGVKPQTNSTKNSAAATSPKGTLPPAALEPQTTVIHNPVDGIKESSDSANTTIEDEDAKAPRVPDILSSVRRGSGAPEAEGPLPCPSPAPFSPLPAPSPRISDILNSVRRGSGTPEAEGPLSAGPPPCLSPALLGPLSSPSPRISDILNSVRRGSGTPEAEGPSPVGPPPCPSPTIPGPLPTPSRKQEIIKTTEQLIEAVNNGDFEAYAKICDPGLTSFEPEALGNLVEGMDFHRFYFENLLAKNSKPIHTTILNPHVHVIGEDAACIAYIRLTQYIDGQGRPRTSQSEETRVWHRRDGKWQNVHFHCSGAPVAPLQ
Chain of Cyclin-dependent kinase 3 (Homo sapiens) (Q00526 whole entry, looked up, the tested form may be a part): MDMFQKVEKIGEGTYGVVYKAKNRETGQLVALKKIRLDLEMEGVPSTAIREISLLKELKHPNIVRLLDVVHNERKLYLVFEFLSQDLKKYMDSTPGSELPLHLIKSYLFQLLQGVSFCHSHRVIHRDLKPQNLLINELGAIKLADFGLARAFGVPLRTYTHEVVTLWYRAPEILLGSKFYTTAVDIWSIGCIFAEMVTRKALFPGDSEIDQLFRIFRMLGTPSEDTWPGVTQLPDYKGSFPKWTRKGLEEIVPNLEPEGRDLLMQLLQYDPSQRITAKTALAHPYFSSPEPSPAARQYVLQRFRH

Take `COCCN[C@H]1CC[C@H](Nc2cc(-c3csc(NCC4(C#N)CCOCC4)n3)c(Cl)cn2)CC1`: the concentration for 50% growth inhibition (GI50) was found to be 12 nM in the data set with MV4-11; 34 nM in the data set on SK-N-BE(2)-M17; 14 nM in the data set on COLO 205; 56 nM in the data set with HL-60; 12 nM in the data set on MOLM-13. The outcome in the data set listed under Homo sapiens was inactive. Further, the half-life in data set [1] is 6.8 h. In addition, the Activity was found to be 100% in data set [2]; 86% in data set [3]; 100% in [4]; 100% in data set [5]; 81% in [6]; 90% in data set [7]. For the same compound, the Activity in data set [8] is 80%; in data set [9], 85%; in [10], 8.2%; in data set [11], 94%; in data set [12], 92%; in data set [13], 100%. For the same compound, the Activity came out at 98% in [14], 94% in data set [15] and 99% in data set [16].

A word on the GI50: it is the concentration at which growth is held to half of that of the control. A low value points to greater sensitivity of the cells. What is called half-life is the time in which the quantity being followed falls by half. A higher half-life goes with slow loss.
